Laboratory results from ChEMBL document CHEMBL4229369, “Design, synthesis and antitubercular evaluation of benzothiazinones containing a piperidine moiety” (Eur J Med Chem, 2018).
In brackets after ≈: the same amount, converted by molar mass.

Key:
[1] = system: Mycobacterium tuberculosis; assay: Antitubercular activity against Mycobacterium tuberculosis H37Rv ATCC27395 after 7 days by Alamar blue assay; type: functional; details: 168 h
Outline: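 Inoculum grown to late log phase in Middlebrook 7H9 with 0.2% glycerol, 0.05% Tween 80 and 10% ADC, then washed in PBS, filtered through 8 µm to remove clumps and frozen at -80 °C. Twofold compound dilutions in 7H9-ADC-TG with 2 × 10⁵ CFU per well, 37 °C. Alamar blue and Tween 80 added on day 7, read after 16-24 h (ex 530/em 590 nm). MIC is the lowest concentration giving ≥90% fluorescence reduction versus bacterium-only controls.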

[2] = Half life in ICR mouse at 50 mg/kg, po administered as single dose by HPLC analysis; type: ADME, organism-based; details: in vivo
Outline: (§1)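 SPF female ICR mice (20-25 g), fasted overnight, 3 per group; single oral dose 50 mg/kg as suspension in 0.5% CMC. Jugular vein blood at 0.25, 0.5, 1, 2, 4, 6, 8 and 24 h; serum stored at −20 °C, protein removed with acetonitrile, supernatant dried, redissolved in acetonitrile and analysed by HPLC. Parameters derived directly from the experimental data.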

[3] = Tmax in ICR mouse at 50 mg/kg, po administered as single dose by HPLC analysis; type: ADME, organism-based; details: in vivo; outline: as §1
[4] = Cmax in ICR mouse at 50 mg/kg, po administered as single dose by HPLC analysis; type: ADME, organism-based; parameters: dose 50 mg/kg, route oral; details: in vivo; outline: as §1
[5] = AUC (0 to infinity) in ICR mouse at 50 mg/kg, po administered as single dose by HPLC analysis; type: ADME, organism-based; parameters: dose 50 mg/kg, route oral, time infinity; details: in vivo; outline: as §1
[6] = MRT in ICR mouse at 50 mg/kg, po administered as single dose by HPLC analysis; type: ADME, organism-based; details: in vivo; outline: as §1

CC1CCCN(CC2CCN(c3nc(=O)c4cc(C(F)(F)F)cc([N+](=O)[O-])c4s3)CC2)C1 (stereo unspecified)
MIC90 [1]: 0.241 µg/mL (≈ 0.512 µM)

CCN(CC)CC1CCN(c2nc(=O)c3cc(C(F)(F)F)cc([N+](=O)[O-])c3s2)CC1
MIC90 [1]: 1.82 µg/mL (≈ 4.11 µM)

O=c1nc(N2CCC(NC3CCCCC3)CC2)sc2c([N+](=O)[O-])cc(C(F)(F)F)cc12
MIC90 [1]: 0.959 µg/mL (≈ 2.1 µM)

O=c1nc(N2CCC(CN3CCC(C(F)(F)F)CC3)CC2)sc2c([N+](=O)[O-])cc(C(F)(F)F)cc12
MIC90 [1]: < 0.016 µg/mL | half-life [2]: 3.3 h | Tmax [3]: 0.25 h | Cmax [4]: 1160 ng/mL | AUC(0-inf) [5]: 2490 ng·h/mL | MRT [6]: 4.26 h

NNC(=O)c1ccncc1 [ISONIAZID]
MIC90 [1]: 0.037 µg/mL (≈ 0.27 µM)

O=c1nc(N2CCC(CN3CCCC3)CC2)sc2c([N+](=O)[O-])cc(C(F)(F)F)cc12
MIC90 [1]: 3.58 µg/mL (≈ 8.09 µM)

CO[C@H]1/C=C/O[C@@]2(C)Oc3c(C)c(O)c4c(O)c(c(/C=N/N5CCN(C)CC5)c(O)c4c3C2=O)NC(=O)/C(C)=C\C=C\[C@H](C)[C@H](O)[C@@H](C)[C@@H](O)[C@@H](C)[C@H](OC(C)=O)[C@@H]1C [RIFAMPIN]
MIC90 [1]: 0.084 µg/mL (≈ 0.102 µM)

O=c1nc(N2CCC(CN3CCC4(CC3)OCCO4)CC2)sc2c([N+](=O)[O-])cc(C(F)(F)F)cc12
MIC90 [1]: 3.71 µg/mL (≈ 7.21 µM)

CN1CCN(CC2CCN(c3nc(=O)c4cc(C(F)(F)F)cc([N+](=O)[O-])c4s3)CC2)CC1
MIC90 [1]: 7.84 µg/mL (≈ 16.6 µM)

O=c1nc(N2CCN(CC3CCCCC3)CC2)sc2c([N+](=O)[O-])cc(C(F)(F)F)cc12 [MACOZINONE]
MIC90 [1]: < 0.016 µg/mL

O=c1nc(N2CCC(CN3CCCCC3)CC2)sc2c([N+](=O)[O-])cc(C(F)(F)F)cc12
MIC90 [1]: 0.481 µg/mL (≈ 1.05 µM)

O=c1nc(N2CCC(CN3CCCCCC3)CC2)sc2c([N+](=O)[O-])cc(C(F)(F)F)cc12
MIC90 [1]: 1.32 µg/mL (≈ 2.81 µM)

CN(C1CCCCC1)C1CCN(c2nc(=O)c3cc(C(F)(F)F)cc([N+](=O)[O-])c3s2)CC1
MIC90 [1]: 0.973 µg/mL (≈ 2.07 µM)

CC1CCCCN1CC1CCN(c2nc(=O)c3cc(C(F)(F)F)cc([N+](=O)[O-])c3s2)CC1 (stereo unspecified)
MIC90 [1]: 1.92 µg/mL (≈ 4.08 µM)

CC1CCN(CC2CCN(c3nc(=O)c4cc(C(F)(F)F)cc([N+](=O)[O-])c4s3)CC2)CC1
MIC90 [1]: 0.488 µg/mL (≈ 1.04 µM)

O=c1nc(N2CCC(CN3CCC(O)CC3)CC2)sc2c([N+](=O)[O-])cc(C(F)(F)F)cc12
MIC90 [1]: 1.96 µg/mL (≈ 4.15 µM)
